Measured values published in ChEMBL document CHEMBL1275546, “Use of gyrase resistance mutants to guide selection of 8-methoxy-quinazoline-2,4-diones” (2008).
In brackets after ≈: the same amount, converted by molar mass. Activity calls are given as the source filed them. The rule behind the calls is not given here.

Assays:
Escherichia coli [1] = assay: Ratio of MIC for Escherichia coli K-12 KD2934 harboring gyrB K447E mutant gene to MIC for Escherichia coli K-12 KD1397 harboring wild type gyrB gene; type: functional
Method in brief: (§1)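 Isogenic E. coli K-12 tolC::Tn10 strains made by P1 transduction. Each grown in LB to mid-exponential phase, diluted to 10^{4-5} CFU/ml in LB tubes with drug, incubated overnight at 37°C. MIC = lowest concentration blocking visible growth. Ratio = mutant MIC divided by KD1397 (gyr+) MIC.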

Escherichia coli [2] = assay: Ratio of MIC for Escherichia coli K-12 KD2932 harboring gyrB D426N mutant gene to MIC for Escherichia coli K-12 KD1397 harboring wild type gyrB gene; type: functional; method in brief: as §1
Escherichia coli [3] = assay: Bactericidal activity against wild type Escherichia coli K-12 KD1397 at 10 times MIC; type: functional
Method in brief: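 Exponentially growing E. coli K-12 (tolC-deficient via Tn10, gyr+) in LB at 37°C was exposed to drug at 10× the MIC for the indicated times. Aliquots were diluted and plated on drug-free agar to count CFU. Survival is expressed as the fraction of CFU present when drug was added. MIC came from overnight broth tubes inoculated at 10^4-5 CFU/ml and read by eye.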

Escherichia coli [4] = assay: Antibacterial activity against wild type Escherichia coli K-12 KD1397 harboring gyr gene; type: functional
Method in brief: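 Broth MIC: E. coli K-12 tolC::Tn10 strain grown in LB to mid-exponential phase, diluted to 10^4-5 CFU/ml in tubes of LB containing drug, incubated overnight at 37°C; MIC = lowest concentration blocking visible growth.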

Escherichia coli [5] = assay: Ratio of MIC for Escherichia coli K-12 KD2880 harboring gyrA D87Y mutant gene to MIC for Escherichia coli K-12 KD1397 harboring wild type gyrA gene; type: functional; method in brief: as §1
Escherichia coli [6] = assay: Ratio of MIC for Escherichia coli K-12 KD2866 harboring gyrA D87Y mutant gene to MIC for Escherichia coli K-12 KD1397 harboring wild type gyrA gene
Escherichia coli [7] = assay: Ratio of MIC for Escherichia coli K-12 KD2884 harboring gyrA A106H mutant gene to MIC for Escherichia coli K-12 KD1397 harboring wild type gyrA gene; type: functional; method in brief: as §1
Escherichia coli [8] = assay: Ratio of MIC for Escherichia coli K-12 KD2864 harboring gyrA A84P mutant gene to MIC for Escherichia coli K-12 KD1397 harboring wild type gyrA gene; type: functional; method in brief: as §1
Escherichia coli [9] = assay: Ratio of MIC for Escherichia coli K-12 KD2876 harboring gyrA S83W mutant gene to MIC for Escherichia coli K-12 KD1397 harboring wild type gyrA gene; type: functional; method in brief: as §1
Escherichia coli [10] = assay: Ratio of MIC for Escherichia coli K-12 KD2862 harboring gyrA S83L mutant gene to MIC for Escherichia coli K-12 KD1397 harboring wild type gyrA gene; type: functional; method in brief: as §1
Escherichia coli [11] = assay: Ratio of MIC for Escherichia coli K-12 KD2955 harboring gyrA D82A mutant gene to MIC for Escherichia coli K-12 KD1397 harboring wild type gyrA gene; type: functional; method in brief: as §1
Escherichia coli [12] = assay: Ratio of MIC for Escherichia coli K-12 KD2882 harboring gyrA G81C mutant gene to MIC for Escherichia coli K-12 KD1397 harboring wild type gyrA gene; type: functional; method in brief: as §1
Escherichia coli [13] = assay: Ratio of MIC for Escherichia coli K-12 KD2878 harboring gyrA A67S mutant gene to MIC for Escherichia coli K-12 KD1397 harboring wild type gyrA gene; type: functional; method in brief: as §1
Escherichia coli [14] = assay: Ratio of MIC for Escherichia coli K-12 KD2886 harboring gyrA A51V mutant gene to MIC for Escherichia coli K-12 KD1397 harboring wild type gyrA gene; type: functional; method in brief: as §1
Escherichia coli [15] = assay: Bactericidal activity against wild type Escherichia coli K-12 KD1397 at 10 times MIC after 2 hrs; type: functional, organism-based
Method in brief: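 Wild-type KD1397 (tolC-deficient), exponential-phase LB culture, exposed to drug at 10× MIC for timed intervals or for 2 h. Samples diluted and plated on drug-free agar for CFU counts. Survival given as fraction of CFU at drug addition.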

Escherichia coli [16] = assay: Bactericidal activity against Escherichia coli K-12 KD2866 harboring gyrA D87Y mutant gene assessed as bacterial count at 10 times MIC; type: functional, organism-based
Escherichia coli [17] = assay: Bactericidal activity against Escherichia coli K-12 […] harboring gyrA D87Y mutant gene assessed as bacterial count at 10 times MIC after 2 hrs; type: functional, organism-based

COc1c(N2CC[C@@H](CN)C2)c(F)cc2c(=O)[nH]c(=O)n(C3CC3)c12
Ratio (Escherichia coli [1]): <1 | Ratio (Escherichia coli [2]): <1

COc1c(N2C[C@@H]3CCCN[C@@H]3C2)c(F)cc2c(=O)c(C(=O)O)cn(C3CC3)c12 [MOXIFLOXACIN]
Ratio (Escherichia coli [1]): <1 | Ratio (Escherichia coli [2]): 2

COc1c(N2CC[C@H](N)C2)c(F)cc2c(=O)[nH]c(=O)n(C3CC3)c12
Ratio (Escherichia coli [1]): <1 | Ratio (Escherichia coli [2]): 1

CCC1CN(c2c(F)cc3c(=O)c(C(=O)O)cn(C4CC4)c3c2OC)CCN1 (stereo not drawn)
Activity (Escherichia coli [3]): Active | fold change (FC) (Escherichia coli [3]): 2 | Ratio (Escherichia coli [1]): <1 | Ratio (Escherichia coli [2]): 2

CCC1CN(c2c(F)cc3c(=O)[nH]c(=O)n(C4CC4)c3c2OC)CCN1 (stereo not drawn)
Ratio (Escherichia coli [1]): <1 | Ratio (Escherichia coli [2]): 1

COc1c(N2C[C@@H]3CCCN[C@@H]3C2)c(F)cc2c(=O)[nH]c(=O)n(C3CC3)c12
Ratio (Escherichia coli [1]): <1 | Ratio (Escherichia coli [2]): 1

COc1c(N2CC[C@H](N)C2)c(F)cc2c(=O)c(C(=O)O)cn(C3CC3)c12
Ratio (Escherichia coli [1]): >1 | MIC (Escherichia coli [4]): 0.016 µg/mL (≈ 0.0443 µM) | Ratio (Escherichia coli [2]): 2

CCC1CN(c2c(F)cc3c(=O)n(N)c(=O)n(C4CC4)c3c2OC)CCN1 (stereo not drawn)
Ratio (Escherichia coli [1]): <1 | Ratio (Escherichia coli [2]): 1

COc1c(N2CC[C@H](N)C2)c(F)cc2c(=O)n(N)c(=O)n(C3CC3)c12
Ratio (Escherichia coli [5]): 1 | Ratio (Escherichia coli [6]): 1 | Ratio (Escherichia coli [7]): 1 | Ratio (Escherichia coli [8]): 1 | Ratio (Escherichia coli [9]): 1 | Ratio (Escherichia coli [1]): <1 | Ratio (Escherichia coli [10]): 1 | Ratio (Escherichia coli [2]): 1 | Ratio (Escherichia coli [11]): 1 | Ratio (Escherichia coli [12]): 1 | Ratio (Escherichia coli [13]): 1 | Ratio (Escherichia coli [14]): 1

COc1c(N2C[C@@H]3CCCN[C@@H]3C2)c(F)cc2c(=O)n(N)c(=O)n(C3CC3)c12
Ratio (Escherichia coli [5]): 1 | Activity (Escherichia coli [15]): inactive | Ratio (Escherichia coli [6]): 1 | Ratio (Escherichia coli [7]): 1 | Ratio (Escherichia coli [8]): 1 | Ratio (Escherichia coli [9]): 1 | Ratio (Escherichia coli [1]): <1 | Ratio (Escherichia coli [10]): 1 | Ratio (Escherichia coli [2]): 1 | Ratio (Escherichia coli [11]): 1 | Ratio (Escherichia coli [12]): 1 | Ratio (Escherichia coli [13]): 1 | Ratio (Escherichia coli [14]): 1

COc1c(N2CC[C@@H](CN)C2)c(F)cc2c(=O)n(N)c(=O)n(C3CC3)c12
Ratio (Escherichia coli [5]): 1 | Ratio (Escherichia coli [6]): 1 | Ratio (Escherichia coli [7]): 1 | Ratio (Escherichia coli [8]): 1 | Ratio (Escherichia coli [9]): 1 | Activity (Escherichia coli [3]): Active | Ratio (Escherichia coli [1]): <1 | Activity (Escherichia coli [16]): Active | Ratio (Escherichia coli [10]): 1 | MIC (Escherichia coli [4]): 0.7 µg/mL (≈ 1.93 µM) | Ratio (Escherichia coli [2]): <1 | Ratio (Escherichia coli [11]): 1 | Ratio (Escherichia coli [12]): 1 | Ratio (Escherichia coli [13]): 1 | Activity (Escherichia coli [17]): Active | Ratio (Escherichia coli [14]): 1

COc1c(N2CC[C@@H](CN)C2)c(F)cc2c(=O)c(C(=O)O)cn(C3CC3)c12
Ratio (Escherichia coli [1]): >1 | MIC (Escherichia coli [4]): 0.004 µg/mL (≈ 0.0107 µM) | Ratio (Escherichia coli [2]): 2
